Test results reported in ChEMBL document CHEMBL4706580, “4-Amino-1,2,4-triazole-3-thione-derived Schiff bases as metallo-β-lactamase inhibitors” (Eur J Med Chem, 2020).
pIC50, pKi: −log10 of the molar value. Calls of active or inactive are those of the source. The calls are words filed in the database; no cut-off is given here.

Legend:
[1] = Inhibition of beta-lactamase VIM-2 (unknown origin) expressed in Escherichia coli LZ2310 assessed as potentiation of cefoxitin antibacterial activity by measuring cefoxitin induced diameter of inhibition zone at 240 uM incubated for 18 hrs by disk diffusion method (reference value: 14 mm)
How it was run: (§1)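 Efflux-deficient E. coli LZ2310 (NorE, MdfA, AcrA knocked out) carrying pLB-II with the cloned MBL gene. Mueller-Hinton, CLSI disk diffusion; antibiotic disks (30 µg cefoxitin for VIM-2, 10 µg ampicillin for VIM-4, 30 µg ceftazidime for NDM-1/IMP-1) loaded with inhibitor in DMSO (≤15 µL). Zone diameter after 18 h, 35 ± 1 °C; DMSO and 220 µg EDTA controls. Triplicate.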

[2] = Inhibition of beta-lactamase CphA (unknown origin) expressed in Escherichia coli BL21(DE3) using imipenem as substrate by measuring substrate hydrolysis by spectrophotometric analysis
How it was run: (§2)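 Enzyme 0.2–0.8 nM in 15 mM cacodylate pH 6.5, no added zinc, pre-incubated 30 min at 21 °C with inhibitor (100 μM screen). Imipenem substrate added from 10 mM stock; hydrolysis at 300 nm, 30 °C. Residual activity vs three uninhibited samples; Ki (1–100 μM inhibitor) by Hanes linearization, competitive model. Triplicate.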

[3] = Inhibition of beta-lactamase IMP-1 (unknown origin) expressed in Escherichia coli BL21(DE3) using imipenem as substrate by measuring substrate hydrolysis by spectrophotometric analysis
How it was run: (§3)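 Purified enzyme (overproduced in E. coli BL21(DE3), pET-9a; ion-exchange and gel filtration), 1-70 nM final. Reporter substrate 150 μM imipenem, read at 300 nm, 30 °C, 50 mM HEPES pH 7.5. Single-point screen at 100 or 200 μM; Ki from v0/vi vs [I] (0.5–1,000 μM final) assuming competitive inhibition, or Dixon plot. Triplicate.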

[4] = Inhibition of beta-lactamase VIM-2 (unknown origin) expressed in Escherichia coli XL-1 assessed as potentiation of cefoxitin antibacterial activity by measuring cefoxitin induced diameter of inhibition zone at 240 uM incubated for 18 hrs by disk diffusion method (reference value: 8 mm)
How it was run: (§4)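 Wild-type efflux E. coli XL-1 Blue transformed with pLB-II-VIM-2. Mueller-Hinton disk diffusion per CLSI, 30 µg cefoxitin disks loaded with inhibitor dissolved in DMSO (≤15 µL). Growth-inhibition zone measured after 18 h at 35 ± 1 °C; DMSO negative and 220 µg EDTA positive controls. Triplicate.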

[5] = Inhibition of beta-lactamase NDM1 (unknown origin) expressed in Escherichia coli BL21(DE3) using cefotaxime/nitrocefin as substrate by measuring substrate hydrolysis by spectrophotometric analysis
How it was run: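 His-tagged enzyme from E. coli BL21(DE3) pET-15b, affinity-purified, 1-70 nM final. Reporter substrate 120 μM cefotaxime (260 nm) or 100 μM nitrocefin (482 nm), 30 °C, 50 mM HEPES pH 7.5. Inhibitor 0.5–1,000 μM final; competitive Ki from v0/vi vs [I] slope or Dixon plot. Triplicate.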

[6] = Inhibition of beta-lactamase VIM2 (unknown origin) expressed in Escherichia coli BL21(DE3) using imipenem as substrate by measuring substrate hydrolysis by spectrophotometric analysis; how it was run: as §3
[7] = Inhibition of beta-lactamase VIM4 (unknown origin) expressed in Escherichia coli BL21(DE3) using imipenem as substrate by measuring substrate hydrolysis by spectrophotometric analysis; how it was run: as §3
[8] = Inhibition of beta-lactamase L1 (unknown origin) expressed in Escherichia coli BL21(DE3) using nitrocefin as substrate by measuring substrate hydrolysis preincubated for 30 mins by spectrophotometric analysis
How it was run: (§5)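 Enzyme 0.2–0.8 nM in 25 mM HEPES pH 7.5 with 50 μM ZnCl2 final, pre-incubated 30 min at 21 °C with inhibitor (100 μM screen). Nitrocefin 100 μM final, read at 482 nm, 30 °C. Residual activity vs three uninhibited samples; Ki (1–100 μM inhibitor) from Hanes linearization, competitive model. Triplicate.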

HeLa = assay: Cytotoxicity in human HeLa cells assessed as cell lysis upto 250 uM incubated for 72 hrs by membrane integrity assay; type: cell-based
HUVEC = assay: Cytotoxicity in human HUVEC cells assessed as reduction in cell viability upto 100 uM incubated for 72 hrs by MTT assay; type: cell-based
[9] = molecular target: Hydroxyacylglutathione hydrolase (Homo sapiens); assay: Inhibition of human Glyoxalase II expressed in Escherichia coli BL21 (DE3)
[10] = Inhibition of beta-lactamase VIM-2 (unknown origin) expressed in Escherichia coli XL-1 assessed as potentiation of cefoxitin antibacterial activity by measuring cefoxitin induced diameter of inhibition zone at 120 uM incubated for 18 hrs by disk diffusion method (reference value: 8 mm); how it was run: as §4
[11] = Inhibition of beta-lactamase VIM2 (unknown origin) expressed in Escherichia coli BL21(DE3) using imipenem as substrate by measuring substrate hydrolysis at 100 uM by spectrophotometric analysis; how it was run: as §3
[12] = Inhibition of beta-lactamase L1 (unknown origin) expressed in Escherichia coli BL21(DE3) using nitrocefin as substrate by measuring substrate hydrolysis at 100 uM preincubated for 30 mins by spectrophotometric analysis; how it was run: as §5
[13] = Inhibition of beta-lactamase VIM-2 (unknown origin) expressed in Escherichia coli LZ2310 assessed as potentiation of cefoxitin antibacterial activity by measuring cefoxitin induced diameter of inhibition zone at 120 uM incubated for 18 hrs by disk diffusion method (reference value: 14 mm); how it was run: as §1
[14] = Inhibition of beta-lactamase VIM-2 (unknown origin) expressed in Escherichia coli LZ2310 assessed as potentiation of cefoxitin antibacterial activity by measuring cefoxitin induced diameter of inhibition zone at 40 uM incubated for 18 hrs by disk diffusion method (reference value: 14 mm); how it was run: as §1
[15] = Inhibition of beta-lactamase NDM-1 (unknown origin) expressed in Escherichia coli LZ2310 assessed as potentiation of ceftazidime antibacterial activity by measuring ceftazidime induced diameter of inhibition zone at 40 uM incubated for 18 hrs by disk diffusion method (reference value: 15 mm); how it was run: as §1
[16] = Inhibition of beta-lactamase IMP-1 (unknown origin) expressed in Escherichia coli LZ2310 assessed as potentiation of ceftazidime antibacterial activity by measuring ceftazidime induced diameter of inhibition zone at 40 uM incubated for 18 hrs by disk diffusion method (reference value: 9 mm); how it was run: as §1
Escherichia coli [17] = assay: Synergistic antibacterial activity against NDM-1 producing Escherichia coli assessed as MIC of imipenem at 32 ug/ml by broth microdilution method; type: functional; settings: dose 32 µg/ml
Escherichia coli [18] = assay: Synergistic antibacterial activity against NDM-1 producing Escherichia coli assessed as MIC of meropenem at 32 ug/ml by broth microdilution method; type: functional; settings: dose 32 µg/ml
Escherichia coli [19] = assay: Synergistic antibacterial activity against NDM-1 producing Escherichia coli assessed as MIC of ceftazidime at 32 ug/ml by broth microdilution method; type: functional; settings: dose 32 µg/ml
Escherichia coli [20] = assay: Synergistic antibacterial activity against NDM-1 producing Escherichia coli assessed ass MIC of ceftazidime/avibactam at 32 ug/ml by broth microdilution method; type: functional; settings: dose 32 µg/ml
How it was run: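 MIC of ceftazidime-avibactam (avibactam fixed at 4 µg/mL) by CLSI broth microdilution in Mueller-Hinton broth. Used the NDM-1-producing multidrug-resistant E. coli clinical isolate SI-001M at 5 × 10⁴ CFU/well, with and without inhibitor at a fixed 32 µg/ml. No colistin added. Triplicate determinations.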

Escherichia coli [21] = assay: Antibacterial activity against NDM-1 producing Escherichia coli in presence of colistin by broth microdilution method.; type: functional
[22] = Inhibition of beta-lactamase VIM-2 (unknown origin) expressed in Escherichia coli LZ2310 assessed as potentiation of cefoxitin antibacterial activity by measuring cefoxitin induced diameter of inhibition zone at 320 uM incubated for 18 hrs by disk diffusion method (reference value: 14 mm); how it was run: as §1
[23] = Inhibition of beta-lactamase NDM-1 (unknown origin) expressed in Escherichia coli LZ2310 assessed as potentiation of ceftazidime antibacterial activity by measuring ceftazidime induced diameter of inhibition zone at 320 uM incubated for 18 hrs by disk diffusion method (reference value: 15 mm); how it was run: as §1
[24] = Inhibition of beta-lactamase VIM-2 (unknown origin) expressed in Escherichia coli XL-1 assessed as potentiation of cefoxitin antibacterial activity by measuring cefoxitin induced diameter of inhibition zone at 320 uM incubated for 18 hrs by disk diffusion method (reference value: 8 mm); how it was run: as §4
[25] = Inhibition of beta-lactamase IMP-1 (unknown origin) expressed in Escherichia coli LZ2310 assessed as potentiation of ceftazidime antibacterial activity by measuring ceftazidime induced diameter of inhibition zone at 320 uM incubated for 18 hrs by disk diffusion method (reference value: 9 mm); how it was run: as §1
[26] = Inhibition of beta-lactamase VIM2 (unknown origin) expressed in Escherichia coli BL21(DE3) using imipenem as substrate by measuring substrate hydrolysis at 200 uM by spectrophotometric analysis; how it was run: as §3
[27] = Inhibition of beta-lactamase NDM1 (unknown origin) expressed in Escherichia coli BL21(DE3) using cefotaxime/nitrocefin as substrate by measuring substrate hydrolysis at 200 uM by spectrophotometric analysis
[28] = Inhibition of beta-lactamase NDM1 (unknown origin) expressed in Escherichia coli BL21(DE3) using cefotaxime/nitrocefin as substrate by measuring substrate hydrolysis at 100 uM by spectrophotometric analysis
[29] = Inhibition of beta-lactamase VIM4 (unknown origin) expressed in Escherichia coli BL21(DE3) using imipenem as substrate by measuring substrate hydrolysis at 100 uM by spectrophotometric analysis; how it was run: as §3
[30] = Inhibition of beta-lactamase IMP-1 (unknown origin) expressed in Escherichia coli LZ2310 assessed as potentiation of ceftazidime antibacterial activity by measuring ceftazidime induced diameter of inhibition zone at 80 uM incubated for 18 hrs by disk diffusion method (reference value: 9 mm); how it was run: as §1
[31] = Inhibition of beta-lactamase VIM-2 (unknown origin) expressed in Escherichia coli LZ2310 assessed as potentiation of cefoxitin antibacterial activity by measuring cefoxitin induced diameter of inhibition zone at 80 uM incubated for 18 hrs by disk diffusion method (reference value: 14 mm); how it was run: as §1
[32] = Inhibition of beta-lactamase CphA (unknown origin) expressed in Escherichia coli BL21(DE3) using imipenem as substrate by measuring substrate hydrolysis at 100 uM by spectrophotometric analysis; how it was run: as §2
[33] = Inhibition of beta-lactamase IMP-1 (unknown origin) expressed in Escherichia coli BL21(DE3) using imipenem as substrate by measuring substrate hydrolysis at 100 uM by spectrophotometric analysis; how it was run: as §3
[34] = Inhibition of beta-lactamase VIM-2 (unknown origin) expressed in Escherichia coli XL-1 assessed as potentiation of cefoxitin antibacterial activity by measuring cefoxitin induced diameter of inhibition zone at 80 uM incubated for 18 hrs by disk diffusion method (reference value: 8 mm); how it was run: as §4
[35] = Inhibition of beta-lactamase NDM1 (unknown origin) expressed in Escherichia coli BL21(DE3) using cefotaxime/nitrocefin as substrate by measuring substrate hydrolysis at 50 uM by spectrophotometric analysis

Compound | pKi [2] | pKi [3] | pKi [5] | pKi [6] | pKi [7] | pKi [8] | pIC50 [9] | inhibition [11] | inhibition [12] [%] | inhibition zone (IZ) [16] [mm] | inhibition [26] | inhibition [29] [%] | also measured
Cc1ccccc1-c1n[nH]c(=S)n1/N=C/c1ccccc1C(=O)O | 3.92 | 4.24 | 3.96 | 5.52 | 5.80 | 4.40 | 4.59 |  |  |  |  |  | inhibition zone (IZ) [1]: 20 mm; inhibition zone (IZ) [4]: 9 mm; Activity (HeLa): Non-Toxic; Activity (HUVEC): Non-Toxic
Oc1ccc(/C=N/n2c(-c3cccc(C(F)(F)F)c3)n[nH]c2=S)c(O)c1 |  | 4.18 | 4.49 |  | 5.46 |  |  | 53% | 15 |  |  |  | inhibition zone (IZ) [10]: 12 mm
O=C(O)c1ccccc1/C=N/n1c(Cc2ccc3ccccc3c2)n[nH]c1=S | 4.82 | 4.46 | 5.77 | 5.62 | 5.30 | 6.30 | 4.52 |  |  | 9 |  |  | inhibition zone (IZ) [13]: 16 mm; inhibition zone (IZ) [14]: 14 mm; inhibition zone (IZ) [15]: 15 mm; MIC (Escherichia coli [17]): 8 µg/mL; MIC (Escherichia coli [18]): 64 µg/mL; MIC (Escherichia coli [19]): > 256 µg/mL; MIC (Escherichia coli [20]): > 256 µg/mL; MIC (Escherichia coli [21]): > 256 µg/mL
O=C(O)c1ccccc1/C=N/n1c(-c2cccc(Cl)c2)n[nH]c1=S |  | 4.24 | 5.12 |  | 5.70 |  |  | inactive | 60 |  | inactive |  | inhibition zone (IZ) [22]: 14 mm; inhibition zone (IZ) [23]: 15 mm; inhibition zone (IZ) [24]: 8 mm; inhibition zone (IZ) [25]: 9 mm
Cc1ccccc1-c1n[nH]c(=S)n1/N=C/c1cc([N+](=O)[O-])ccc1O | 5.52 | 4.96 |  |  |  |  |  | inactive | 61 | 9 | inactive | 44 | inhibition [27]: inactive; inhibition [28]: inactive; inhibition zone (IZ) [30]: 13 mm
Cc1ccccc1-c1n[nH]c(=S)n1/N=C/c1cccc(O)c1O |  |  |  | 5.28 |  |  |  |  | 55 |  |  | 65 | inhibition zone (IZ) [31]: 18 mm; inhibition [32]: 68%; inhibition [33]: 63%; inhibition zone (IZ) [34]: 15 mm; inhibition [35]: 39%
